Source: PubChem
Tb MetRS inh = blocks T. brucei methionyl-tRNA synthetase activity; inhibition, % at 11.9 µM; purified T. brucei MetRS, ATP depletion, Kinase-Glo luminescence; actives 0.4% (n = 360,000);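 active = inhibition above a per-plate cutoff of the control wells' mean inhibition plus 3 SD, cut at about 5.5% in these data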;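 also: 0% = DMSO wells median and 100% = median of wells with control inhibitor compound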
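Material: T. brucei methionyl-tRNA synthetase, purified; reagent: substrates ATP, L-methionine and bulk Escherichia coli tRNA; dosing: 11.9 µM single point; timing: 15 min plus 2 h at 25 °C; detection: luminescence of leftover ATP; evaluation: % inhibition; control set: DMSO-only wells as low control; replicates: singlicate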
HGIII-sPLA2 inh = Inhibits HGIII-sPLA2 liposome hydrolysis, primary screen; Q9NZ20; QFRET BODIPY PC-A2 liposome hydrolysis, fluorescence; inhibition, % at 12.2 µM; actives 0.56% (n = 370,000); AID 743126;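 active = inhibition above mean plus 3 SD of compounds lying within the high and low control bounds, cut at about 19% in these data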;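 also: 0% = median of test compound wells and 100% = no enzyme DMSO wells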
PLCb3 inh = inhibitors of human phospholipase C beta3 | Q01970 | Purified PLC-beta3, fluorogenic substrate, fluorescence | inhibition, % at 12.2 µM | actives 0.18% (n = 370,000) | AID 720704;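 also: 0% = median of compound wells on plate and 100% = full blocker control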
Target sequence (Q01970 whole entry, looked up): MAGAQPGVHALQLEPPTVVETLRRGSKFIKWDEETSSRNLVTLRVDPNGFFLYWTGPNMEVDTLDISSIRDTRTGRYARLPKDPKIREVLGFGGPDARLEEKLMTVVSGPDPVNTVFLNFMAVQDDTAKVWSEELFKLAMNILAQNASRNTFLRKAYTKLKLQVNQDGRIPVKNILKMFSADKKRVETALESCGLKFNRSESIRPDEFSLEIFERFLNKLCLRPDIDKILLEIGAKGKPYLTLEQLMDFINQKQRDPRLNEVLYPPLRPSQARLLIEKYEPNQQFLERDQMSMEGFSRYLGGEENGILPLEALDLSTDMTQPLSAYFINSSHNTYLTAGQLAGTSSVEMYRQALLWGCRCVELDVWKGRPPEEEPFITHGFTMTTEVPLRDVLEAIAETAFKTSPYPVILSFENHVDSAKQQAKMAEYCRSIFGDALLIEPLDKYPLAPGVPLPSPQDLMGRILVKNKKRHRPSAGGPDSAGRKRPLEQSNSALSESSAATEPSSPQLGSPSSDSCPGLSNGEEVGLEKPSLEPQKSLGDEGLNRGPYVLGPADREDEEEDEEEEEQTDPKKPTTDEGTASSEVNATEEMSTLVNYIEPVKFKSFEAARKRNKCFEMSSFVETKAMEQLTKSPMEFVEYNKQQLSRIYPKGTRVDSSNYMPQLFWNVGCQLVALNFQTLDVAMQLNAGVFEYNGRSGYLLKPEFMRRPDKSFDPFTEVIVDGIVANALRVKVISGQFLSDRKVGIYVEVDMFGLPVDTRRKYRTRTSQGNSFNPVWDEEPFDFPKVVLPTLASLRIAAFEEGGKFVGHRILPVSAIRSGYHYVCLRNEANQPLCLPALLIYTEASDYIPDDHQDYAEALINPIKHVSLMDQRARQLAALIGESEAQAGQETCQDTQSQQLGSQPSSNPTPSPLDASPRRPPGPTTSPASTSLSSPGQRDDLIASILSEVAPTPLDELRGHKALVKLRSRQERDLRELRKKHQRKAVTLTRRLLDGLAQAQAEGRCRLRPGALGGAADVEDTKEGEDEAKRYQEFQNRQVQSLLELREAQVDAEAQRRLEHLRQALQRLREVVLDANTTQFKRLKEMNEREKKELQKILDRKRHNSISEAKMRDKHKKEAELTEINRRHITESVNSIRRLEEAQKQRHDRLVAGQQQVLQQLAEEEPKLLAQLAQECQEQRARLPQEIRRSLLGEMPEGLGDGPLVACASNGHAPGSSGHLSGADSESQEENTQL
PLC-gamma1 inh = PLC-gamma1 (human) inhibition, primary screen; actives 0.84% (n = 370,000); AID 720700; inhibition, % at 12.2 µM; P19174; purified PLC-gamma1, fluorogenic substrate, fluorescence; in the data active = inhibition above about 9.5%
PLCgamma1 ctr = inhibits human PLC-gamma1 in PLC-beta3 counter-screen. purified PLC-gamma1, fluorogenic substrate, fluorescence. shares compounds with PLC-gamma1 inh. inhibition, % at 12.3 µM. actives 3.1% (n = 3,300); in the data active = inhibition above about 9.5%
PLCbeta3 conf = human PLC-beta3 inhibition, confirmation | shares compounds with PLC-gamma1 inh | purified PLC-beta3, fluorogenic substrate fluorescence | inhibition, % at 12.3 µM | actives 1% (n = 3,300) | AID 743261
* marks the source's active call; other numbers are inactive results; nt = not tested or not shown. In the library only some 1.9% were active in any assay of this set; here they are far more common. Rule as the data show it, unless noted: active = inhibition above about 11%; inactive = the rest.

SMILES	Tb MetRS inh	HGIII-sPLA2 inh	PLCb3 inh	PLC-gamma1 inh	PLCgamma1 ctr	PLCbeta3 conf
COC(=O)CN(n1cnnc1)S(=O)(=O)c1ccccc1Cl	0.0	3.6	4.1	10.1*	1.2	2.6
CN(CC(=O)Nc1ccc(Cl)c(C(F)(F)F)c1)C(=O)CCNC(=O)c1ccco1	0.7	-12.0	-4.2	-4.7	nt	nt
COc1ccc(NC(=O)CN(c2ccc(OC)c(Cl)c2)S(=O)(=O)c2ccccc2)c(OC)c1	0.6	-10.7	-4.2	10.7*	-2.8	0.9
CCCCc1c(-c2ccccc2OC)ncn1Cc1ccc(C(C)(C)C)cc1	nt	0.0	-1.6	-0.1	nt	nt
COC(=O)CN1CC(=O)N(c2ccccc2)C1=S	-0.3	-28.7	-3.3	10.5*	0.3	-5.0
Cc1cc(OCCCC(=O)NCCc2nnc3ccccn23)ccc1Cl	-0.2	0.5	2.5	-0.4	nt	nt
COCCN(Cc1ccc(C)cc1)C(=O)[C@H]1O[C@@H](n2cnc(C(N)=O)n2)[C@H](O)[C@@H]1O	nt	9.7	2.4	0.2	nt	nt
CN(C)S(=O)(=O)c1cccc(C(=O)NCCNC(=O)c2cccc(S(=O)(=O)N(C)C)c2)c1	-0.3	1.4	-4.0	2.2	nt	nt
CC(=O)Nc1nc2ccccc2n1CCOc1ccccc1	1.6	-4.8	-9.8	0.7	nt	nt
CN(C)S(=O)(=O)c1ccc(C(=O)N2CCCC2c2nc3ccccc3s2)cc1 (stereo not given)	-0.1	-17.0	10.8*	7.6	6.3	4.1
CCc1c(N)nc(N)nc1Nc1ccccc1Cl	-0.1	14.0	11.5*	11.2*	-20.0	-2.3
O=C(Nc1ccc(F)cc1)c1nsc(Cl)c1Cl	-1.0	3.9	1.9	-0.2	nt	nt
COc1cccc(NC(=O)C2CCCN2C(=O)Nc2cccc3c2OCO3)c1 (stereo not given)	nt	6.2	2.5	3.6	nt	nt
CCCc1[nH]n(-c2nc3ccccc3s2)c(=O)c1C=NCCCOC	-0.2	-5.9	-1.8	11.2*	-5.1	-1.9
Cc1ccc(-n2c(SCC(=O)Nc3ccc(Oc4ccccc4)cc3)nnc2-c2ccco2)cc1	nt	-7.0	0.9	-0.2	nt	nt
CCCCCn1c(C(C)NC(=O)CCC)nc2ccccc21 (stereo not given)	-0.3	4.3	14.3*	6.6	-6.4	-0.5
COc1ccc(C(=O)N2CCCC(c3cc(C(=O)NCc4ccc(F)cc4)no3)C2)cc1 (stereo not given)	-0.4	-3.8	5.5	9.7*	-6.8	-0.9
CCCN1CCC(=O)N(CCSc2ccccc2)CC1	-0.3	-3.7	2.2	1.6	nt	nt
Cc1cc(NC(=O)CSc2nc(C(C)C)nc3sc(C)c(C)c23)no1	-0.2	-5.0	1.2	0.3	nt	nt
O=C(Nc1ccc(F)c(Cl)c1)c1nsc(Cl)c1Cl	-0.7	6.4	6.1	11.4*	-8.7	-7.6
COc1ccc(CCN(Cc2cccs2)S(=O)(=O)c2ccc(C)c(C)c2)cc1OC	nt	-19.0	-1.9	2.4	nt	nt
COC(=O)[C@]12C[C@H](CC(=O)NCCC(C)C)C(=O)N(Cc3ccc(Cl)cc3Cl)C1=C[C@H](COCc1ccccc1)O[C@@H]2C	nt	-25.7	3.9	1.2	nt	nt
CC(C)c1ccccc1NC(=O)Nc1ccc2c(c1)OCO2	-0.5	9.7	3.1	11.6*	9.7*	2.3
O=C(OCC(=O)C12CC3CC(CC(C3)C1)C2)c1cnccn1	-0.1	4.7	2.7	12.4*	1.0	1.3
Cc1ccc(-n2c(SCC(=O)Nc3ccc(Oc4ccccc4)cc3)nnc2-c2cccc(C)c2)cc1	nt	0.3	-0.2	0.1	nt	nt
SMILES	Tb MetRS inh	HGIII-sPLA2 inh	PLCb3 inh	PLC-gamma1 inh	PLCgamma1 ctr	PLCbeta3 conf
Cc1ccc(/C=N\NC(=O)Cn2c(C)nc3ccccc32)o1	-0.5	0.3	4.4	9.8*	-5.2	0.5
O=C(c1ccc(Cl)cc1)N1CCN(c2ccc(F)cc2)CC1	-1.4	0.8	4.6	10.5*	-4.4	0.5
CS(=O)(=O)c1ccc(NC(=O)C2CCCN(C(=O)c3ccc(Cl)cc3)C2)cc1 (stereo not given)	-0.3	6.1	-7.9	0.4	nt	nt
CNC(=S)N/N=C(\C)c1ccc2c(c1)OCCO2	0.5	17.3	4.7	15.5*	1.0	0.5
CCC(C)n1c(SCC(=O)NCc2ccco2)nnc1-c1cccc(S(=O)(=O)N2CCOCC2)c1 (stereo not given)	-0.6	2.9	2.9	12.4*	-7.9	-6.2
CCOC(=O)C(C)c1c(C)[nH]c(=S)[nH]c1=O (stereo not given)	-0.8	15.9	8.6	11.0*	-3.5	-6.9
COC(=O)[C@]12C[C@H](CC(=O)NCCCN3CCCC3=O)C(=O)N(Cc3ccco3)C1=C[C@H](C1CCCC1)O[C@@H]2C	nt	-2.5	0.7	-0.5	nt	nt
O=C(COC(=O)CC12CC3CC(CC(Br)(C3)C1)C2)NC(=O)NCc1ccco1	-0.1	4.5	7.1	10.8*	-7.1	-6.2
COC(=O)[C@]12C[C@H](CC(=O)N3CCN(C(=O)C4CC4)CC3)C(=O)N(CCc3ccc(OC)c(OC)c3)C1=C[C@H](COCc1ccccc1)O[C@@H]2C	nt	-4.9	0.1	0.3	nt	nt
C[C@H]1CNC(=O)C(=O)N1C[C@H](Cc1ccc(O)cc1)NC(=O)CC12CC3CC(CC(C3)C1)C2	-0.1	-0.4	11.9*	4.6	-5.8	2.1
NC(=O)CC(NC(=O)Cc1ccc(Br)cc1)c1ccc(NC2CCC2)c([N+](=O)[O-])c1 (stereo not given)	-0.3	4.3	2.0	8.4	nt	nt
O=C(Nc1nc2ccccc2[nH]1)c1cccc(S(=O)(=O)N2CCOCC2)c1	-0.4	17.1	-4.4	7.9	nt	nt
C/C(=N\Nc1ccc([N+](=O)[O-])cc1[N+](=O)[O-])C(C)(C)C(C(=O)O)C(=O)O	0.6	6.3	5.3	10.7*	-3.3	0.8
CSCC[C@H](NC(=O)c1nn(C)c(=O)c2ccccc12)c1nc2ccccc2[nH]1	1.0	2.4	0.9	12.6*	-9.1	-6.1
Cn1ncc(Br)c1C(=O)N1CCc2ccccc21	-0.8	3.0	-0.2	-0.9	nt	nt
O=C1NC(c2ccc(-c3ccccc3[N+](=O)[O-])o2)C(C(=O)c2ccccc2)C(O)(C(F)(F)F)N1 (stereo not given)	-1.3	-16.2	11.4*	-1.9	-51.4	-35.2
OC(COc1c(Cl)cc(Cl)cc1Cl)CN1CCCCC1 (stereo not given)	0.5	2.1	9.7	14.9*	-2.7	1.4
Cc1ccc(OCc2nn3c(C4CCCCC4)nnc3s2)cc1	nt	11.8	3.1	6.2	nt	nt
CCOC(=O)/C(C#N)=C1/C=CN(Cc2ccccc2)C=N1	-0.1	0.7	10.6	8.9	nt	nt
O=C(COC(=O)c1cnccn1)c1ccccc1	-0.3	11.8	11.8*	-0.7	-4.1	-0.4
CCSc1nnc(NC(=O)c2cc(C)oc2C)s1	-1.1	5.8	3.2	11.5*	-6.4	-2.9
CCOc1ccccc1NC(=O)NNC(=O)CCn1nc(C)c([N+](=O)[O-])c1C	nt	-1.8	3.0	4.1	nt	nt
CCOC(=O)CCCNC(=O)O[C@@H]1CC[C@@]23CCCN2C(=O)CCC[C@H]3C1	nt	3.9	6.6	1.7	nt	nt
Cc1ccc(NC=C(S(=O)(=O)c2ccccc2)S(=O)(=O)c2ccccc2)c(C)c1	-0.3	3.8	3.4	12.7*	0.0	-0.2
